Active and inactive are the calls of the source. No cut-off for these calls is given here.
Columns and labels:
[1] = biological target: Acyl-CoA (8-3)-desaturase (Rattus norvegicus) (UniProt Q920R3); experiment: Inhibition of delta5 desaturase in Sprague-Dawley rat liver microsome at 10 uM; format: microsomes
Acyl-CoA desaturase 1 = biological target: T1, Acyl-CoA desaturase 1 (Mus musculus, UniProt P13516); experiment: Inhibition of SCD1 in ICR mouse liver microsome using [9,10 3H]- stearoyl-Coenzyme A substrate assessed as decreased production of tritiated water after 20 min by scintillation counting analysis
T1 sequence (P13516 whole entry): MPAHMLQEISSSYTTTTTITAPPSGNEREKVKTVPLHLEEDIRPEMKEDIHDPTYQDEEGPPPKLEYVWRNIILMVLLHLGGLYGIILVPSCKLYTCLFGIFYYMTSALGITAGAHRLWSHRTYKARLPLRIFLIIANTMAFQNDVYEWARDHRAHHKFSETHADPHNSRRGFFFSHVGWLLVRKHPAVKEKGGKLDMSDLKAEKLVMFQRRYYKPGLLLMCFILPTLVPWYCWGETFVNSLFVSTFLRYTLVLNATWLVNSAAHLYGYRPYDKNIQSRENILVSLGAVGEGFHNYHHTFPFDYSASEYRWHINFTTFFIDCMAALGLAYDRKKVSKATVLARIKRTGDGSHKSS

[2] = biological target: Acyl-CoA 6-desaturase (Rattus norvegicus) (UniProt Q9Z122); experiment: Inhibition of delta6 desaturase in Sprague-Dawley rat liver microsome using cis,cis-9,12-octadecadienoic acid substrate at 10 uM
Chain of Acyl-CoA 6-desaturase (Rattus norvegicus) (Q9Z122 whole entry, looked up): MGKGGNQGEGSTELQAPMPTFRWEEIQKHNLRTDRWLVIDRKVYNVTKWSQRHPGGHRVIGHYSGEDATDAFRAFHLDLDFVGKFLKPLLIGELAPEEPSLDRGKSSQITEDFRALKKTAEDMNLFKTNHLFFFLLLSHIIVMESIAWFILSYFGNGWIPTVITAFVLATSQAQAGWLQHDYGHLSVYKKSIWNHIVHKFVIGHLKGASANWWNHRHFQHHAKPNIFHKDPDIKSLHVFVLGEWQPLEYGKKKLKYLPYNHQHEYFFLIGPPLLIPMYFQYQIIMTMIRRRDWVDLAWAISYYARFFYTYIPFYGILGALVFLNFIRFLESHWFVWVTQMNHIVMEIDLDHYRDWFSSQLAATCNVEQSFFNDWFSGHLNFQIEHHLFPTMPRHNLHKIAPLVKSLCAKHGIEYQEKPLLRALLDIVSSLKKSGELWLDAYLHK

[3] = Apparent permeability from apical to basolateral side in human Caco2 cells; format: ADME, cell-based; conditions: Caco-2
Procedure, shortened: (§1)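 Caco-2 monolayers; apparent permeability a-to-b and b-to-a reported in 10⁻⁶ cm/s.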

[4] = Metabolic stability in rat liver microsome after 30 mins by LC/MS/MS analysis; format: ADME; conditions: liver microsomes, read-out: Stability
Procedure, shortened: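 Compound incubated 30 min with rat liver microsomes; percent parent remaining by LC/MS/MS.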

[5] = Apparent permeability from basolateral to apical side in human Caco2 cells; format: ADME, cell-based; conditions: Caco-2; procedure, shortened: as §1
Rattus norvegicus = experiment: In vivo inhibition of SCD1 in Lewis rat liver microsome at 15 mg/kg, ip administered qd for 2 days; format: functional; conditions: 48 h, route intraperitoneal
Procedure, shortened: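 Lewis rats fed high-carbohydrate diet for one week, fasted 4 h, then dosed orally (0.1–1 mg/kg in 0.2% Tween 20/1% CMC; n = 4), killed 4 h later; ip arm 15 mg/kg once daily for two days. Liver microsomes prepared, SCD1 activity measured by tritiated water release from [9,10-3H]stearoyl-CoA. Mean ± SD of at least four rats.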

Chain of Acyl-CoA (8-3)-desaturase (Rattus norvegicus) (Q920R3 whole entry, looked up): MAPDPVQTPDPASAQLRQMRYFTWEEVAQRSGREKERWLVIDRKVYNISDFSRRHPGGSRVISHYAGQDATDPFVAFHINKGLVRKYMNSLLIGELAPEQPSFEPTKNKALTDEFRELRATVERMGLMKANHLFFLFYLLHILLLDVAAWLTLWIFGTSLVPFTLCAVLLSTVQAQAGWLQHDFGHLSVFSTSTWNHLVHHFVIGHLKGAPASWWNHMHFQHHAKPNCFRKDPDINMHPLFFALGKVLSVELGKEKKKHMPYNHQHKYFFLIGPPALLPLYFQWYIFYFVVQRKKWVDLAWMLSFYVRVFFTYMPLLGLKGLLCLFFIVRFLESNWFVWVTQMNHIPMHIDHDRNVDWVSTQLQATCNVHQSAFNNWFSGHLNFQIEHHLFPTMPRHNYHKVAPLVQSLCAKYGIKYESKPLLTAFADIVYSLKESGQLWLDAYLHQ

| SMILES | inhibition [1] | IC50 (Acyl-CoA desaturase 1) | inhibition [2] | Papp A→B [3] | remaining at 0.5 h [4] | Papp B→A [5] | inhibition in vivo at 15 mg/kg (Rattus norvegicus) |
| --- | --- | --- | --- | --- | --- | --- | --- |
| O=C(NCCCc1ccccc1)c1ccc(N2CCN(C(=O)c3ccccc3C(F)(F)F)CC2)nn1 | inactive | 69 nM | inactive |  |  |  |  |
| CC(C)CCNC(=O)c1cnc(N2CCN(C(=O)c3ccccc3C(F)(F)F)CC2)cn1 |  | > 10000 nM |  |  |  |  |  |
| O=C(NC[C@@H](O)c1ccccc1)c1ccc(N2CCN(C(=O)c3ccccc3C(F)(F)F)CC2)nn1 | inactive |  | inactive | 23 ×10⁻⁶ cm/s | 82% | 29 ×10⁻⁶ cm/s | > 60% |
| O=C(NCc1cocn1)c1ccc(N2CCN(C(=O)c3ccccc3C(F)(F)F)CC2)nn1 |  | 272 nM |  |  |  |  |  |
| COc1ccc(F)cc1C(=O)N1CCN(c2ccc(C(=O)NCCC3CC3)nn2)CC1 |  | 710 nM |  |  |  |  |  |
| N#Cc1ccccc1C(=O)N1CCN(c2ccc(C(=O)NCCC3CC3)nn2)CC1 |  | > 1000 nM |  |  |  |  |  |
| O=C(Nc1ccccc1)c1ccc(N2CCN(C(=O)c3ccccc3C(F)(F)F)CC2)nn1 | inactive | 83 nM | inactive | 13 ×10⁻⁶ cm/s | 9% | 10 ×10⁻⁶ cm/s |  |
| O=C(NCCC1CC1)c1ccc(N2CCN(C(=O)C3CC3C(F)(F)F)CC2)nn1 (stereo not given) |  | > 1000 nM |  |  |  |  |  |
| O=C(Nc1ccccn1)c1ccc(N2CCN(C(=O)c3ccccc3C(F)(F)F)CC2)nn1 |  | 1400 nM |  |  |  |  |  |
| CC(C)CCNC(=O)c1ccc(N2CCN(C(=O)c3ccccc3C(F)(F)F)CC2)nc1 |  | 78 nM |  |  |  |  |  |
| O=C(NCCC1CC1)c1ccc(N2CCN(C(=O)c3ccccc3F)CC2)nn1 |  | > 1000 nM |  |  |  |  |  |
| CC(CNC(=O)c1ccc(N2CCN(C(=O)c3ccccc3C(F)(F)F)CC2)nn1)c1ccccc1 (stereo not given) | inactive | 150 nM | inactive |  |  |  |  |
| O=C(NCCC1CC1)c1ccc(N2CCN(C(=O)c3cccc(F)c3C(F)(F)F)CC2)nn1 | inactive | 58 nM | inactive | 20 ×10⁻⁶ cm/s | 72% | 26 ×10⁻⁶ cm/s |  |
| O=C(NCCCC1CC1)c1ccc(N2CCN(C(=O)c3ccccc3C(F)(F)F)CC2)nn1 | inactive | 34 nM | inactive | 32 ×10⁻⁶ cm/s | 63% | 30 ×10⁻⁶ cm/s | > 60% |
| O=C(NCc1ncco1)c1ccc(N2CCN(C(=O)c3ccccc3C(F)(F)F)CC2)nn1 |  | 500 nM |  |  |  |  |  |
| O=C(NCCc1ccccc1)c1ccc(N2CCN(C(=O)c3ccccc3C(F)(F)F)CC2)nn1 | inactive |  | inactive | 16 ×10⁻⁶ cm/s | 56% | 15 ×10⁻⁶ cm/s |  |
| O=C(NCc1nccs1)c1ccc(N2CCN(C(=O)c3ccccc3C(F)(F)F)CC2)nn1 | inactive | 32 nM | inactive | 29 ×10⁻⁶ cm/s | 79% | 29 ×10⁻⁶ cm/s |  |
| CN(C)c1ccccc1C(=O)N1CCN(c2ccc(C(=O)NCCC3CC3)nn2)CC1 |  | 920 nM |  |  |  |  |  |
| O=C(NCc1ccccc1)c1ccc(N2CCN(C(=O)c3ccccc3C(F)(F)F)CC2)nn1 | inactive | 6 nM | inactive | 34 ×10⁻⁶ cm/s | 97% | 34 ×10⁻⁶ cm/s |  |
| CCCCCCNC(=O)c1ccc(N2CCN(C(=O)c3ccccc3C(F)(F)F)CC2)nn1 | inactive | 21 nM | inactive | 20 ×10⁻⁶ cm/s | 14% | 18 ×10⁻⁶ cm/s |  |
| O=C(NCc1ccn[nH]1)c1ccc(N2CCN(C(=O)c3ccccc3C(F)(F)F)CC2)nn1 |  | > 1000 nM |  |  |  |  |  |

| SMILES | inhibition [1] | IC50 (Acyl-CoA desaturase 1) | inhibition [2] | Papp A→B [3] | remaining at 0.5 h [4] | Papp B→A [5] | inhibition in vivo at 15 mg/kg (Rattus norvegicus) |
| --- | --- | --- | --- | --- | --- | --- | --- |
| Cc1cnc(CNC(=O)c2ccc(N3CCN(C(=O)c4ccccc4C(F)(F)F)CC3)nn2)cn1 | inactive | 33 nM | inactive |  |  |  |  |
| CCCCCNC(=O)c1ccc(N2CCN(C(=O)c3ccccc3C(F)(F)F)CC2)nn1 | inactive | 25 nM | inactive | 22 ×10⁻⁶ cm/s | 49% | 22 ×10⁻⁶ cm/s |  |
| O=C(NCCC1CC1)c1ccc(N2CCN(C(=O)c3cc(F)ccc3F)CC2)nn1 |  | 3110 nM |  |  |  |  |  |
| O=C(NCCC1CC1)c1ccc(N2CCN(C(=O)c3ccccc3C(=O)O)CC2)nn1 |  | > 10000 nM |  |  |  |  |  |
| CCOCCNC(=O)c1ccc(N2CCN(C(=O)c3ccccc3C(F)(F)F)CC2)nn1 |  | 1250 nM |  |  |  |  |  |
| O=C(NCc1ccccn1)c1ccc(N2CCN(C(=O)c3ccccc3C(F)(F)F)CC2)nn1 |  | 352 nM |  |  |  |  |  |
| O=C(NCCC1CC1)c1ccc(N2CCN(C(=O)/C=C\C(F)(F)F)CC2)nn1 |  | > 10000 nM |  |  |  |  |  |
| Cc1ccc(C)c(C(=O)N2CCN(c3ccc(C(=O)NCCC4CC4)nn3)CC2)c1 |  | 942 nM |  |  |  |  |  |
| CCCCCCCNC(=O)c1ccc(N2CCN(C(=O)c3ccccc3C(F)(F)F)CC2)nn1 | inactive | 18 nM | inactive |  |  |  |  |
| CC(C)CCNC(=O)c1cnc(N2CCN(C(=O)c3ccccc3C(F)(F)F)CC2)nc1 |  | > 10000 nM |  |  |  |  |  |
| CC1CCCCC1C(=O)N1CCN(c2ccc(C(=O)NCCC3CC3)nn2)CC1 (stereo not given) |  | 680 nM |  |  |  |  |  |
| CC(C)CCNC(=O)c1ccc(N2CCN(C(=O)c3ccccc3C(F)(F)F)CC2)cn1 |  | 220 nM |  |  |  |  |  |
| O=C(NCCC1CC1)c1ccc(N2CCN(C(=O)c3ccc(F)cc3C(F)(F)F)CC2)nn1 | inactive | 21 nM | inactive | 22 ×10⁻⁶ cm/s | 69% | 22 ×10⁻⁶ cm/s | > 60% |
| CN(C)c1ccc(Cl)c(C(=O)N2CCN(c3ccc(C(=O)NCCC4CC4)nn3)CC2)c1 |  | > 10000 nM |  |  |  |  |  |
| CCCCCCNC(=O)c1ncc(N2CCN(C(=O)c3ccccc3C(F)(F)F)CC2)cn1 |  | 1200 nM |  |  |  |  |  |
| O=C(NCc1ccc(C(F)(F)F)o1)c1ccc(N2CCN(C(=O)c3ccccc3C(F)(F)F)CC2)nn1 | inactive | 31 nM | inactive | 18 ×10⁻⁶ cm/s | 78% | 18 ×10⁻⁶ cm/s |  |
| COc1ccc(Br)c(C(=O)N2CCN(c3ccc(C(=O)NCCCc4ccccc4)cn3)CC2)c1 |  | 5100 nM |  |  |  |  |  |
| O=C(NCCCCC1CC1)c1ccc(N2CCN(C(=O)c3ccccc3C(F)(F)F)CC2)nn1 | inactive |  | inactive | 13 ×10⁻⁶ cm/s | 42% | 17 ×10⁻⁶ cm/s |  |
| O=C(NC[C@H](O)c1ccccc1)c1ccc(N2CCN(C(=O)c3ccccc3C(F)(F)F)CC2)nn1 | inactive |  | inactive | 22 ×10⁻⁶ cm/s | 92% | 28 ×10⁻⁶ cm/s |  |
| Cc1ccc(CNC(=O)c2ccc(N3CCN(C(=O)c4ccccc4C(F)(F)F)CC3)nn2)o1 | inactive | 15 nM | inactive | 25 ×10⁻⁶ cm/s | 37% | 23 ×10⁻⁶ cm/s | < 30% |
| CC(C)(O)CCNC(=O)c1ccc(N2CCN(C(=O)c3ccccc3C(F)(F)F)CC2)nn1 |  | 10000 nM |  |  |  |  |  |

Source: ChEMBL document CHEMBL2311383, “Discovery of piperazin-1-ylpyridazine-based potent and selective stearoyl-CoA desaturase-1 inhibitors for the treatment of obesity and metabolic syndrome” (J Med Chem, 2013)
